# pPAFAH inh: pPAFAH enzyme inhibitors, primary screen, biochemical, fluorescence polarization, human | recombinant pPAFAH, FP-rhodamine probe fluorescence polarization | inhibition, % at 3.39 µM | 330,000 tested, 1.5% active | Platelet-activating factor acetylhydrolase (Homo sapiens), Q13093 | AID 463082, 2010;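 active = inhibition above the mean inhibition across the screen plus 3 SD, cut at about 25% in these data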;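 also: inhibitors block binding of the rhodamine activity-based probe so polarization drops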
# ARFGAP1 inh: inhibitors of rat ARFGAP1 GAP activity, primary screen, biochemical, fluorescence polarization, GDP tracer. ADP-ribosylation factor GTPase-activating protein 1 (Rattus norvegicus), Q62848. Arfgap1-stimulated ARF1 GTP hydrolysis, GDP FP detection. inhibition, % at 16.5 µM. 360,000 tested, 0.26% active;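 active = inhibition above a per-plate limit, mean inhibition of low control wells plus 3 SD, cut at about 25% in these data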
#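 system = rat Arfgap1 catalytic domain, aa 1-136 | technique = FP, GDP Alexa 633 tracer displaced from anti-GDP antibody, 620/688 nm | compound = one concentration, 16.5 µM, DMSO 1.26% | medium = HEPES-based buffer, pH 7.5 | timing = compound-enzyme preincubation 20 min, reaction 120 min, detection 60 min, 25 °C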
# PAFAH1B3 inh: PAFAH1B3 enzyme inhibitors, primary screen, biochemical, fluorescence polarization, human. Platelet-activating factor acetylhydrolase IB subunit alpha1 (Homo sapiens), Q15102. recombinant PAFAH1B3, FP-rhodamine probe. inhibition, % at 3.39 µM. 340,000 tested, 0.28% active. AID 492972, 2010;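 active = inhibition above the screen-wide average of all tested compounds plus 3 SD, cut at about 25% in these data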
# PAFAH1B2 FP inh: PAFAH1B2 enzyme inhibitors, primary screen, biochemical, fluorescence polarization, human. Platelet-activating factor acetylhydrolase IB subunit alpha2 (Homo sapiens), P68402. recombinant PAFAH1B2, FP-rhodamine activity probe. inhibition, % at 3.39 µM. 340,000 tested, 1.2% active. AID 492953, 2010;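 active = inhibition above the mean of all tested compounds plus 3 SD, cut at about 24% in these data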
# PAFAH2 inh: PAFAH2 enzyme inhibitors, primary screen, biochemical, fluorescence polarization, human | Platelet-activating factor acetylhydrolase 2, cytoplasmic (Homo sapiens), Q99487 | recombinant PAFAH2, FP-rhodamine activity probe | inhibition, % at 3.39 µM | 340,000 tested, 0.99% active;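 active = inhibition above the mean over all tested compounds plus 3 SD, cut at about 30% in these data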;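 also: inhibitors block probe labeling of enzyme so polarization drops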
# ASAP1 inh: inhibitors of human ASAP1 ArfGAP activity, primary screen, biochemical, fluorescence polarization | inhibition, % at 16.5 µM | 360,000 tested, 0.19% active | ASAP1-stimulated ARF1 GTP hydrolysis, GDP FP detection | Arf-GAP with SH3 domain, ANK repeat and PH domain-containing protein 1 (Homo sapiens), …; in the data active = inhibition above about 25%
# Target sequence (Q9ULH1 325-724 limits assumed): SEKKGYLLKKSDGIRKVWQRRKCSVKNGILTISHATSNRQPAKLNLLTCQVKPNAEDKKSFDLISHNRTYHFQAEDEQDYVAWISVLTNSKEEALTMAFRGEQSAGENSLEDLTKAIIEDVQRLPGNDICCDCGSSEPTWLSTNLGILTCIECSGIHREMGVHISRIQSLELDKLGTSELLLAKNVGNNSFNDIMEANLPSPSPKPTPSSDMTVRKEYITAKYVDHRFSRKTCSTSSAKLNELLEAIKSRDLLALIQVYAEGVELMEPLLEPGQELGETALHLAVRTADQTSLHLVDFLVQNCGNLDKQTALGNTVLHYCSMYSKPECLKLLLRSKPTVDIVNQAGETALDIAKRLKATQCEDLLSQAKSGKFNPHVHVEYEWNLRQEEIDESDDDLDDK
# Numbers stand for hits; – = inactive; · = no result given. Most compounds without a hit are left out; they make up all but 2.7% or so of the library.
SMILES,pPAFAH inh,ARFGAP1 inh,PAFAH1B3 inh,PAFAH1B2 FP inh,PAFAH2 inh,ASAP1 inh
N#Cc1ccc(S(=O)(=O)N2CCCc3nc(-c4ccccc4)ccc32)cc1,·,–,·,·,·,–
O=C(NN=C1CCCC1)c1cc(Br)ccc1O,29.5,–,–,–,–,–
Nc1ccc(O)cc1C(=O)OCC(=O)C12CC3CC(CC(C3)C1)C2,29,–,–,–,86,–
CC(C)(C)c1ccc(-c2cc(NC(=O)Cc3c[nH]c4ccccc34)ccc2Nc2cccnc2)cc1,·,–,·,·,·,–
C#CCOCCOCCOCCNc1nc(N2CCN(C(=O)CCCCCCCCCCNC(=O)Cn3cc(CCCCCN)nn3)CC2)nc(N2CCN(C(=O)CCCCCCCCCCNC(=O)[C@H]([C@@H](C)CC)n3cc(CCCCCN)nn3)CC2)n1,–,·,–,–,–,·
CC1OC(C(C)(C)C)Cc2[nH][nH]c(=O)c21 (stereo not drawn),·,–,·,·,·,–
NS(=O)(=O)c1ccc(N/N=C/c2ccc(C(=O)O)cc2)c([N+](=O)[O-])c1,–,–,–,–,–,–
COc1cc(C[C@@H](C)[C@@H](C)Cc2ccc(O)c(OC)c2)ccc1O,–,–,–,26.5,–,–
COc1ccc(CNC(=O)N(C)C[C@@H]2OCc3ccccc3-c3c(n(C)c4ccccc34)C(=O)N([C@@H](C)CO)C[C@@H]2C)cc1,·,–,·,·,·,–
CCOc1ccccc1NC(=O)Cn1c(=O)sc2ccccc21,–,–,–,–,–,–
O=C(NC1CCCC1)[C@@H]1CCCN1C(=O)[C@@H](NS(=O)(=O)c1ccc(F)cc1F)c1ccccc1,·,–,·,·,·,–
O=C(/C=C(\O)c1ccc(Cl)cc1)C(=O)NNC(=O)C(O)(c1ccccc1)c1ccccc1,27.1,·,–,–,–,·
O=C(O)COc1ccccc1/C=N/NC(=O)CN1CCN(Cc2ccccc2Cl)CC1,–,–,–,–,–,–
CCCC(C)C(=O)Nc1nc(C)c(-c2csc(Nc3cc(OC)ccc3OC)n2)s1 (stereo not drawn),28.5,–,–,–,–,–
Cc1ccc(C)n1-c1sc2c(c1C(=O)O)CCCC2,25.5,–,–,–,–,–
Cc1cc(C)cc(OCC(=O)OCC(=O)Nc2ccc(Cl)cn2)c1,–,–,–,–,–,–
O=C(COC(=O)c1ccc(O)cc1)NC1CCCCCCC1,·,–,·,·,·,–
CC(C)c1ccc(NC2CCCN(C(=O)c3n[nH]c4c3CCC4)C2)cc1 (stereo not drawn),–,–,–,26.9,–,–
NS(=O)(=O)c1cc(C(=O)OCC(=O)NC2CCCCCCC2)ccc1Cl,·,–,–,–,–,–
CNS(=O)(=O)c1cccc(C(=O)OCC(=O)C23CC4CC(CC(C4)C2)C3)c1,–,–,–,30,46,–
CC1=C(/C=C/C(C)=C/C=C/C(C)=C\C(=O)O)C(C)(C)CCC1,27.6,–,–,–,–,–
O=C(O)c1ccccc1-c1ccccc1C(=O)NCc1cccc(C(F)(F)F)c1,–,–,–,29,–,–
CC(C)C[C@H](NC(=O)c1ccco1)C(=O)N1CCC[C@H]1C(=O)NCc1ccccc1,·,–,·,·,·,–
O=S1(=O)CCOC[C@H](Cc2ccccc2)N1Cc1ccc(F)cc1,–,–,–,33,–,–
O=C(NCC1CCCO1)c1nc2c(nnn2Cc2ccccc2Cl)c(=O)[nH]1 (stereo not drawn),–,–,–,–,–,–
CCN(C(=O)CSc1ccc2c(c1)OCCO2)C1CCS(=O)(=O)C1 (stereo not drawn),–,–,–,–,–,–
CC(C)(C)[C@H]1COC(=O)CC/C=C\C[C@@H](CC(=O)N[C@H](CO)Cc2ccccc2)C(=O)N1,–,–,–,–,–,–
O=C(CC1CCCC1)Nc1ccc(Br)cc1,–,–,–,–,–,–

# Assay outcomes: PubChem, The Scripps Research Institute Molecular Screening Center
